# Mac1 fbg inh: inhibitors of CD11b/CD18 adhesion to fibrinogen, primary screen, K562 cells, luminescence. ATPlite luminescence; Mn2+ added to activate the integrin. inhibition, % at 10 µM. 93,000 tested, 0.54% active. AID 1497, 2009;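 active = primary inhibition of 50% or more at 10 µM, then 40% or more on retest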
# CD11b adhes enh: enhancers of CD11b/CD18 adhesion to fibrinogen, primary screen, K562 cells, luminescence; Integrin beta-2 (Homo sapiens) + Integrin alpha-M (Homo sapiens), P05107+P11215; ATPlite luminescence; 93,000 tested, 0.07% active; activation, % at 10 µM;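 active = 10 µM primary screen giving 50% or more activity, confirmed by 40% or more on retest at that dose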
# SF1 activator: activators of human SF-1, primary screen, cell-based, CHO-K1, Gal4-SF-1 LBD, luciferase luminescence; CHO-K1 Gal4-SF-1 LBD luciferase reporter; % increase over DMSO SF-1-specific signal; AID 522, 2006; Steroidogenic factor 1 (Homo sapiens), Q13285; 65,000 tested, 1.9% active; activation, % at 10 µM;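 active = activation above the mean activation of all tested compounds plus 3 SD, cut at about 50% in these data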
#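 Test system: CHO-K1 cells with Gal4–hSF-1 LBD chimera plus Gal4-driven luciferase; Input: 4,000 cells/well; Compound: 10 µM only; Times: 20 h compound treatment, 37 °C; Measured by: steady-glow luciferase luminescence, read after 15 min reagent incubation; Measure: percent activation versus DMSO; Control set: DMSO and mock-transfected background; Replicates: one test per compound.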
# Candida biofilm: clotrimazole potentiators killing Candida biofilms, primary screen, with clotrimazole, Alamar Blue. 85,000 tested, 0.14% active. C. albicans biofilm + clotrimazole. inhibition, % at 6 µM. AID 834, 2007;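 active = inhibition above 20%; inactive = inhibition below 20%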;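 also: preformed 24 hr biofilms exposed to compound for 48 hr; 0% = biofilm without compound and 100% = blank killed by clotrimazole plus chlorhexidine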
# RORa activator: activators of orphan receptor RORA, primary screen, cell-based, luminescence | CHO-K1 Gal4-RORA LBD luciferase reporter; percent increase over mock-subtracted basal signal | 65,000 tested, 1.5% active | Nuclear receptor ROR-alpha (Homo sapiens), P35398 | activation, % at 10 µM;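 active = activation above the mean of all tested compounds plus 3 SD, cut at about 49% in these data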;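 also: 0% = DMSO-treated RORA cells and 100% = added signal equal to DMSO minus mock-transfected cells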
# Target sequence (P35398 whole entry, looked up, the tested form may be a part): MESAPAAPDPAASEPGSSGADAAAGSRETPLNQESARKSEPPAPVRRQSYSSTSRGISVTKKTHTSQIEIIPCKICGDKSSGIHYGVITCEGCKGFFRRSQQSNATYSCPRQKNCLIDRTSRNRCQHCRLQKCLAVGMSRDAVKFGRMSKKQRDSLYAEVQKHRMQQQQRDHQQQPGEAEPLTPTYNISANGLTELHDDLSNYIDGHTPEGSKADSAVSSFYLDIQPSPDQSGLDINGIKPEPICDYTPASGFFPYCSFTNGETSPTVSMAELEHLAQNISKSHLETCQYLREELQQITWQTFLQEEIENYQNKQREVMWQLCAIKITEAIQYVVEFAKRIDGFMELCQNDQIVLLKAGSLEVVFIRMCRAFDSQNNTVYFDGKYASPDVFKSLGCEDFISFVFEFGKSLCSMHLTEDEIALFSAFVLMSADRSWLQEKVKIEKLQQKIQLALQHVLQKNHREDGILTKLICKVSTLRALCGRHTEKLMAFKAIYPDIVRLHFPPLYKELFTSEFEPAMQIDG
# MT1-MMP txn act: MT1-MMP promoter reporter activation – cell-based, luciferase luminescence, primary screen; activation factor at 10 µM; HT1080 MT1-MMP promoter luciferase reporter, overnight; active compounds read high; AID 750, 2007; 86,000 tested, 0.16% active;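 active = activation factor of at least 2 for MT1-MMP transcription at 10 µM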
# * = called active by the depositor; / = not tested or not shown. This is a sample that favours compounds with a hit; in the whole collection about 2.2% have one here.
SMILES,Mac1 fbg inh,CD11b adhes enh,SF1 activator,Candida biofilm,RORa activator,MT1-MMP txn act
COc1ccc(C(=O)CSc2nc3ccc([N+](=O)[O-])cc3[nH]2)cc1,-5,-1,/,/,/,/
Cc1ccc2nc(Cc3ccc(N)cc3)oc2c1,-17,-2,68*,11,39,1.6
COCCOC(=O)c1[nH]c2c(c1C)C(=O)C(C(=O)OC)C(C)C2 (stereo not given),6,-1,47,5,56*,1.4
Cc1ccc(S(=O)(=O)c2c(C)nn(C(C)(C)C)c2OC(=O)c2ccc(Br)o2)cc1,54*,-6,9,4,-18,1
O=C(C1COc2ccccc2O1)N1CCc2ccccc21 (stereo not given),9,0,54*,7,30,1.5
Cc1ccc(-c2[nH]n3c(=O)c4c(nc3c2C)CCCC4)cc1,/,/,36,8,36,1.1
CC(NC(=O)c1cc(-c2ccc3c(c2)OCO3)nc2ccccc12)C(C)(C)C (stereo not given),-5,0,/,1,/,1.1
O=C(NCc1ccc2c(c1)OCO2)c1cnc2n(c1=O)CCS2,0,-3,-5,11,4,1.2
Clc1cccc(Nc2ncnc3c2cnn3-c2ccccc2)c1,-23,-4,45,14,29,1
COc1ccc(N2CC(O)=C(c3nc4ccccc4s3)C2=N)c(OC)c1,-10,3,0,-2,3,1.2
O=C(Nc1cccc(C(F)(F)F)c1)c1cnc2n(c1=O)CCS2,4,2,23,9,24,1
C=CCn1c(COc2cccc(C)c2)nnc1SCC(=O)c1c[nH]c2c(CC)cccc12,5,21,/,/,/,/
O=C(NCCc1ccc(Cl)cc1)C1CCCN(S(=O)(=O)c2cnc[nH]2)C1 (stereo not given),4,-4,8,25*,2,1.1
Cc1nn(-c2ccccc2)c(C)c1C(=O)OCC(=O)c1c(N)n(CC(C)C)c(=O)n(C)c1=O,65*,-7,-55,2,-48,1.2
CCOC(=O)C1CCN(S(=O)(=O)c2ccc(-c3nc4ccccc4s3)s2)CC1,-9,55,68*,5,10,1.7
Cc1cc(NC(=O)c2ccc3c(c2)OCO3)no1,-1,0,60*,11,30,1
COCCNC(=O)[C@@]1(Cc2ccccc2)C=C[C@@H](C)N1C(=O)OC,/,/,/,/,/,1
CCCn1c(NC(=O)c2ccccc2)nc2ccccc21,-7,0,12,7,22,1.3
C#CCN(Cc1ccccc1)C(=O)/C=C/c1ccccc1,/,/,/,/,/,1.2
Cc1ccccc1-n1c(SCC(=O)Nc2ccccc2)nc2nc3c(cc2c1=O)CCCC3,-24,-1,/,/,/,/
CC(=O)c1ccc(NC(=O)c2noc3c2CCCCC3)cc1,4,2,32,6,50*,1.4
CC(C)OC(=O)CSc1nnnn1-c1ccc2c(c1)OCCO2,-1,6,69*,1,54*,1.5
COc1ccc(NC(=O)Nc2nccs2)cc1,26,-4,73*,2,64*,1.1
CCOc1ccc(OCc2cccc(C(=O)O)c2)cc1,59*,-1,-95,/,-94,0
CN(C)CC(O)COc1cc2ccccc2cc1C(=O)N1CCCCC1 (stereo not given),17,3,-11,-3,-9,1.1
SMILES,Mac1 fbg inh,CD11b adhes enh,SF1 activator,Candida biofilm,RORa activator,MT1-MMP txn act
Cn1c(-c2ccc(F)cc2)cnc1SCC(=O)Nc1ccccc1N1CCOCC1,-12,-2,70*,6,39,1
CN(C)c1ccccc1C(=O)c1ccccc1N(C)C,0,0,78*,5,79*,1.6
CCCc1cc(=O)n2[nH]c(-c3ccc(Br)cc3)cc2n1,/,/,112*,-7,38,1.6
N/C(=N\O)c1ccc(NC(=O)c2cccs2)cc1,7,1,52*,-2,36,1.5
O=C(Nc1cnc2ccccn2c1=O)c1ccc(F)cc1,-7,6,60*,7,46,1.4
Cc1nc2sccn2c1-c1nc(C2CC2)c(C(=O)c2ccc3c(c2)NC(=O)CO3)s1,/,/,-16,13,-17,1
c1cn2cc(CSC3CCCCC3)nc2s1,/,-1,60*,8,30,1.4
O=C1c2oc3ccccc3c(=O)c2C(c2cccc(Br)c2)N1Cc1ccco1 (stereo not given),-3,60*,-13,9,-25,0.9
O=C(Nc1cnc2ccccc2c1)c1cccnc1,-1,-7,75*,6,58*,1
c1ccc(C2CC(c3ccccc3)n3c(nc4ccccc43)N2)cc1 (stereo not given),-7,81,/,/,/,/
O=C(N/N=C/c1ccc(-c2ccc(S(=O)(=O)Nc3ncccn3)cc2)o1)c1cc2ccccc2cc1O,-11,53*,/,/,/,/
Cc1ccccc1OCC(=O)N1N=C(C(F)(F)F)CC1(O)C(C)(C)C (stereo not given),/,/,/,0,/,1.1
O=C(c1ccco1)N1CCn2c1nc1ccccc12,/,/,41,2,62*,1.7
CCN(CC)c1ccc(NC(=O)c2ccccc2F)cc1,15,-2,74*,-1,70*,0.6
CCOc1ccccc1NC(C)C(=O)Nc1cc(C(F)(F)F)ccc1N1CCOCC1 (stereo not given),13,-2,/,/,/,/
O=C(Nc1ccc(N2CCOCC2)cc1)c1cc2ccccc2o1,/,/,47,7,74*,1.6
c1ccc2c(c1)ccc1nnc(SCc3ccc4c(c3)OCO4)n12,-1,-6,/,9,/,/
COc1ccccc1C(O)(C(=O)NN(C)c1ccccc1)c1ccccc1OC,-11,-2,/,/,/,/
COc1nc(C)ccc1-c1noc(-c2ccncc2)n1,/,/,64*,7,31,1.5
Clc1ccccc1N1CCN(c2ncnc3nc[nH]c23)CC1,-6,-4,-6,-1,0,1.1
COC(=O)c1ccc(NC(=O)Cc2ccccc2)cc1,26,1,71*,6,39,1.2
COCCNC(=O)c1cc2c(=O)n(C)c3ccccc3c2n1C,-14,1,-11,5,-2,1.1
COC(=O)c1ccc(C(NC(=O)OCc2ccccc2)/C(F)=C/[C@@H](C)C(=O)NCCc2c[nH]c3ccc(OC)cc23)cc1 (stereo not given in full),/,/,/,/,/,1.2
O=C(CC(Nc1ccccc1)C(=O)O)c1ccccc1 (stereo not given),12,-1,35,4,59*,0.8
CCOCCCNc1ccc(-c2ccccc2)nn1,-1,-4,58*,-2,47,1.5
O=C(Nc1ccc2nsnc2c1)c1cccs1,-6,1,-5,-1,3,1.6
O=C(Nc1ccc2c(c1)OCCO2)NC12CC3CC(CC(C3)C1)C2,38,-1,75*,5,77*,1.7
